Measurements taken from ChEMBL document CHEMBL3792385, “Identification and Evaluation of Antiepileptic Activity of C21 Steroidal Glycosides from the Roots of Cynanchum wilfordii” (2016).

Tests used:
Assay type in all cases: functional
Mus musculus [1] = experiment: Antiepileptic activity in KM mouse assessed as protection against maximal electroshock-induced seizures at 100 mg/kg, po administered 1 hr prior to electrical stimulation
Summary of the method: (§1)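 Male KM mice, 20 ± 2 g, dosed orally; vehicle-treated group as control. Read-out is protection rate against maximal electroshock-induced seizures. Graded doses of 25, 50, 75, 100 and 150 mg/kg were used. ED50 and 95% confidence interval were fitted to the Hill equation.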

Mus musculus [2] = experiment: Antiepileptic activity in po dosed KM mouse assessed as protection against maximal electroshock-induced seizures administered 1 hr prior to electrical stimulation; summary of the method: as §1
Mus musculus [3] = experiment: Antiepileptic activity in KM mouse assessed as protection against maximal electroshock-induced seizures at 75 mg/kg, po administered 1 hr prior to electrical stimulation; summary of the method: as §1
Mus musculus [4] = experiment: Antiepileptic activity in KM mouse assessed as protection against maximal electroshock-induced seizures at 50 mg/kg, po administered 1 hr prior to electrical stimulation; summary of the method: as §1
Mus musculus [5] = experiment: Antiepileptic activity in KM mouse assessed as protection against maximal electroshock-induced seizures at 25 mg/kg, po administered 1 hr prior to electrical stimulation; summary of the method: as §1
Mus musculus [6] = experiment: Antiepileptic activity in KM mouse assessed as protection against maximal electroshock-induced seizures at 150 mg/kg, po administered 1 hr prior to electrical stimulation; summary of the method: as §1
Mus musculus [7] = experiment: Antiepileptic activity in po dosed KM mouse assessed as protection against maximal electroshock-induced seizures administered 30 mins prior to electrical stimulation
Summary of the method: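 Male KM mice (20 ± 2 g) were given compound orally, with a vehicle control group. Screening used 100 mg/kg, and dose–response series used 25, 50, 75, 100 and 150 mg/kg. The read-out was the percentage of mice protected from MES-induced seizures. ED50 and 95% confidence intervals were derived by Hill-equation fitting.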

SMILES | inhibition in vivo at 100 mg/kg (Mus musculus [1]) | ED50 (Mus musculus [2]) | other results
CO[C@H]1C[C@H](O[C@@H]2[C@H](C)O[C@@H](O[C@H]3[C@@H](OC)C[C@H](O[C@H]4CC[C@@]5(C)C(=CC[C@]6(O)[C@@H]5C[C@@H](OC(=O)/C=C/c5ccccc5)[C@@]5(C)[C@]6(O)CC[C@@]5(O)C(C)=O)C4)O[C@@H]3C)C[C@@H]2OC)O[C@H](C)[C@H]1O | 60% | 95.3 mg/kg | 
CO[C@H]1C[C@@H](O[C@H]2[C@H](C)O[C@H](O[C@H]3[C@@H](C)O[C@H](O[C@H]4[C@@H](OC)C[C@H](O[C@@H]5CC[C@]6(C)C(=CC[C@@]7(O)[C@H]6C[C@H](OC(C)=O)[C@]6(C)[C@@]7(O)CC[C@]6(O)C(C)=O)C5)O[C@@H]4C)C[C@H]3OC)C[C@H]2OC)O[C@H](C)[C@H]1O |  | > 200 mg/kg | 
CO[C@H]1C[C@@H](O[C@H]2[C@H](C)O[C@H](O[C@H]3[C@@H](C)O[C@H](O[C@H]4[C@@H](OC)C[C@H](O[C@@H]5CC[C@]6(C)C(=CC[C@@]7(O)[C@H]6C[C@H](OC(=O)/C=C(\C)C(C)C)[C@]6(C)[C@@]7(O)CC[C@]6(O)C(C)=O)C5)O[C@@H]4C)C[C@H]3OC)C[C@H]2OC)O[C@H](C)[C@H]1O | 40% | 124 mg/kg | 
CC[C@@H](C)C(=O)O[C@@H](C)[C@]1(O)CC[C@@]2(O)[C@]1(C)[C@H](OC(=O)/C=C/c1ccccc1)C[C@@H]1[C@@]3(C)CC[C@H](O[C@@H]4C[C@@H](OC)[C@@H](O[C@H]5C[C@H](OC)[C@H](O[C@H]6C[C@H](OC)[C@H](O[C@H]7C[C@@H](OC)[C@@H](O)[C@H](C)O7)[C@@H](C)O6)[C@H](C)O5)[C@H](C)O4)CC3=CC[C@]12O | 90% | 48.5 mg/kg | inhibition in vivo at 75 mg/kg (Mus musculus [3]): 70%; inhibition in vivo at 50 mg/kg (Mus musculus [4]): 50%; inhibition in vivo at 25 mg/kg (Mus musculus [5]): 20%; inhibition in vivo at 150 mg/kg (Mus musculus [6]): 100%
CO[C@H]1C[C@H](O[C@H]2[C@H](C)O[C@H](O[C@H]3CC[C@@]4(C)C(=CC[C@]5(O)[C@@H]4C[C@@H](OC(=O)/C=C/c4ccccc4)[C@@]4(C)[C@]5(O)CC[C@@]4(O)[C@H](C)OC(=O)c4cccnc4)C3)C[C@H]2OC)O[C@@H](C)[C@H]1O[C@H]1C[C@H](OC)[C@H](O[C@H]2C[C@@H](OC)[C@@H](O)[C@H](C)O2)[C@@H](C)O1 | 55.5% | 88.1 mg/kg | 
CO[C@H]1C[C@@H](O[C@H]2[C@H](C)O[C@H](O[C@H]3[C@@H](C)O[C@H](O[C@H]4[C@@H](OC)C[C@H](O[C@@H]5CC[C@]6(C)C(=CC[C@@]7(O)[C@H]6C[C@H](O)[C@]6(C)[C@@]7(O)CC[C@]6(O)C(C)=O)C5)O[C@@H]4C)C[C@H]3OC)C[C@H]2OC)O[C@H](C)[C@H]1O |  | > 200 mg/kg | 
CO[C@H]1C[C@H](O[C@H]2[C@@H](OC)C[C@H](O[C@H]3CC[C@@]4(C)C(=CC[C@]5(O)[C@@H]4C[C@@H](OC(=O)/C=C(\C)C(C)C)[C@@]4(C)[C@]5(O)CC[C@@]4(O)C(C)=O)C3)O[C@@H]2C)O[C@@H](C)[C@H]1O[C@H]1C[C@H](OC)[C@H](O[C@H]2O[C@@H](CO)[C@H](O)[C@@H](O)[C@@H]2O)[C@@H](C)O1 |  | > 200 mg/kg | 
CO[C@H]1C[C@@H](O[C@H]2[C@H](C)O[C@H](O[C@H]3[C@@H](C)O[C@H](O[C@H]4[C@@H](OC)C[C@H](O[C@@H]5CC[C@]6(C)C(=CCC(=O)[C@H]6C[C@H](OC(=O)/C=C/c6ccccc6)[C@]6(C)C(=O)CC[C@]6(O)[C@@H](C)OC(C)=O)C5)O[C@@H]4C)C[C@H]3OC)C[C@H]2OC)O[C@H](C)[C@H]1O |  | > 200 mg/kg | 
CO[C@H]1C[C@H](O[C@H]2CC[C@@]3(C)C(=CC[C@]4(O)[C@@H]3C[C@@H](OC(=O)/C=C(\C)C(C)C)[C@@]3(C)[C@]4(O)CC[C@@]3(O)C(C)=O)C2)O[C@H](C)[C@H]1O[C@@H]1C[C@@H](OC)[C@@H](O[C@H]2C[C@H](OC)[C@H](O[C@@H]3C[C@H](OC)[C@H](O[C@H]4O[C@@H](CO)[C@H](O)[C@@H](O)[C@@H]4O)[C@@H](C)O3)[C@@H](C)O2)[C@@H](C)O1 |  | > 200 mg/kg | 
CO[C@H]1C[C@@H](O[C@H]2[C@H](C)O[C@H](O[C@H]3[C@@H](C)O[C@H](O[C@H]4[C@@H](OC)C[C@H](O[C@@H]5CC[C@]6(C)C(=CC[C@@]7(O)[C@H]6C[C@H](OC(=O)/C=C/c6ccccc6)[C@]6(C)[C@@]7(O)CC[C@]6(O)C(C)=O)C5)O[C@@H]4C)C[C@H]3OC)C[C@H]2OC)O[C@H](C)[C@H]1O | 70% | 72.3 mg/kg | 
CCOC(=O)Nc1ccc(NCc2ccc(F)cc2)cc1N [EZOGABINE] |  |  | ED50 (Mus musculus [7]): 15 mg/kg
